According to ChEMBL document CHEMBL1152262, “New cyclic somatostatin analogues containing a pyrazinone ring: importance of Tyr for antiproliferative activity” (2008):
Where a SMILES comes first, the peptide text is derived from it. Bridges are numbered along the chain shown (N, C = ends). [ ]: non-standard residue; d: D form.

Columns and labels:
Type in all cases: functional
A-431 [1] = test: Antiproliferative activity against human A431 cells at 10 uM by MTT assay
How it was run: (§1)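 MTT read-out of proliferation in A431 (human epithelial tumour) and SW480 (human colon carcinoma) cells, both described as expressing SSTRs. Each analogue was tested at […]. TT-232 and cycloheximide were run as positive controls.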

SW480 [2] = test: Antiproliferative activity against human SW480 cells at 10 uM by MTT assay; how it was run: as §1
SW480 [3] = test: Antiproliferative activity against human SW480 cells at 25 uM by MTT assay; how it was run: as §1
A-431 [4] = test: Antiproliferative activity against human A431 cells at 25 uM by MTT assay; how it was run: as §1
SW480 [5] = test: Antiproliferative activity against human SW480 cells at 50 uM by MTT assay; how it was run: as §1
A-431 [6] = test: Antiproliferative activity against human A431 cells at 50 uM by MTT assay; how it was run: as §1

Row | Compound | Activity (A-431 [1]) | Activity (SW480 [2]) | Activity (SW480 [3]) | Activity (A-431 [4]) | Activity (SW480 [5]) | Activity (A-431 [6])
1 | Cc1nc2c(=O)[nH]c1CCCCNC(=O)[C@H](CCCCN)NC(=O)[C@@H](Cc1c[nH]c3ccccc13)NC(=O)[C@H](Cc1ccccc1)NC(=O)CC2 | 0% | 2% | 4% | 0% | 4% | 0%
2 | Cc1nc2c(=O)[nH]c1CCCCNC(=O)[C@H](CCCCN)NC(=O)[C@@H](Cc1c[nH]c3ccccc13)NC(=O)[C@H](Cc1ccc(O)cc1)NC(=O)CC2 | 28% | 35% | 31% | 42% | 35% | 58%
3 | Cc1nc2c(=O)[nH]c1CCC(=O)N[C@@H](Cc1ccc(O)cc1)C(=O)N[C@H](Cc1c[nH]c3ccccc13)C(=O)N[C@@H](CCCCN)C(=O)NCCCC2 | 19% | 24% | 23% | 36% | 7% | 56%
4 | Cc1cc(O)cc(C)c1C[C@@H]1NC(=O)CCc2[nH]c(=O)c(nc2C)CCCCNC(=O)[C@H](CCCCN)NC(=O)[C@@H](Cc2c[nH]c3ccccc23)NC1=O | 0% | 8% | 16% | 0% | 14% | 0%
5 | C[C@@H]1C[C@@H]([C@H](O)CC2CC(=O)NC(=O)C2)C(=O)[C@@H](C)C1 [CYCLOHEXIMIDE] | 40% | 68% | 85% | 70% | 92% | 80%
6 | C[C@@H](O)[C@H](NC(=O)[C@@H]1CSSC[C@H](NC(=O)[C@H](N)Cc2ccccc2)C(=O)N[C@@H](Cc2ccc(O)cc2)C(=O)N[C@H](Cc2c[nH]c3ccccc23)C(=O)N[C@@H](CCCCN)C(=O)N1)C(N)=O [TT-232] (H-[dF]CY[dW]KCT-NH2; disulfide 2-6) | 50% | 13% | 47% | 60% | 88% | 80%
7 | Cc1cc(O)cc(C)c1C[C@@H]1NC(=O)CCc2nc(C)c([nH]c2=O)CCCCNC(=O)[C@H](CCCCN)NC(=O)[C@@H](Cc2c[nH]c3ccccc23)NC1=O | 0% | 2% | 11% | 0% | 7% | 0%
8 | Cc1nc2c(=O)[nH]c1CCC(=O)N[C@@H](Cc1ccccc1)C(=O)N[C@H](Cc1c[nH]c3ccccc13)C(=O)N[C@@H](CCCCN)C(=O)NCCCC2 | 31% | 0% | 7% | 28% | 0% | 25%
